In series [1] the target is Renin (Homo sapiens) (UniProt P00797). As to the kind of experiment: Maximum hypotensive activity, the magnitude of the human renin dependent blood pressure component was measured. (administered perorally).
The nature of series [2]: Solubility in water at 37 degrees Centigrade. The following applies: read-out: S. It counts as physicochemical. Summed up:
(§1)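 Visual estimate: compound added to distilled water in a series of clear tubes at 1-100 mg/mL, tubes shaken, observed first at 25 °C and again after 30 min in a 37 °C water bath.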

Series [3] addresses Renin (Homo sapiens) (UniProt P00797). As to the kind of experiment: Maximum hypotensive activity, the magnitude of the human renin dependent blood pressure component was measured (administered intravenously.).
The target is the same in series [4]. As to the kind of experiment: Tested in vitro for inhibitory activity against plasma renin in human plasma.
A short description of series [5]: Solubility in water at 25 degrees Centigrade. In kind it is physicochemical. The following applies: read-out: S. Summed up:
as §1

Converted amounts (≈) assume the structure as drawn. *1 amine or outer side, *2 acyl side, *3 side chain or, on linkers, in order; H or OH if unused. Where a SMILES comes first, the peptide text is derived from it. [ ]: non-standard residue; d: D form. The star is where a group is joined. Leuψ((S)CH(OH)CH2)dVal = CC(C)C[C@H](N[*:1])[C@@H](O)C[C@@H](C(=O)[*:2])C(C)C; X2 = OC[C@H]1O[C@H](O)[C@H](N*)[C@@H](O)[C@H]1O; NMeH = CN[C@@H](Cc1c[nH]cn1)C(=O)O; NHCH2(2-pyridyl) = c1ccc(CN*)nc1; NHC(CH2OH)3 = OCC(CO)(CO)N*; Boc = CC(C)(C)OC(=O)*; CO = O=C([*:1])[*:2]

Chain of Renin (Homo sapiens) (P00797 whole entry, looked up): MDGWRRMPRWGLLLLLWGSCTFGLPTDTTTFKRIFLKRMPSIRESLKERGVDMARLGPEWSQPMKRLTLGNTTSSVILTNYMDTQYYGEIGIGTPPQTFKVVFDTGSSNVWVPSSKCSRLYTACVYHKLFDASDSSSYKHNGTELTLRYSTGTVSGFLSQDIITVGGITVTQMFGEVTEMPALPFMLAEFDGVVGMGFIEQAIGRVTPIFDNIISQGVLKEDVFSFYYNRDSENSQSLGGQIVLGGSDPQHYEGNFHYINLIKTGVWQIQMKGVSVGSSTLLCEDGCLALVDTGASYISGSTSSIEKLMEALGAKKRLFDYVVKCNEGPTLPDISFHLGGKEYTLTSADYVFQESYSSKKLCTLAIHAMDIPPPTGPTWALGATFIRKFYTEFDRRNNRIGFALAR

With `CC[C@H](C)[C@H](NC(=O)[C@H](C[C@H](O)[C@H](CC(C)C)NC(=O)[C@H](Cc1c[nH]cn1)N(C)C(=O)[C@H](Cc1ccccc1)NC(=O)[C@@H]1CCCN1C(=O)OC(C)(C)C)C(C)C)C(=O)NC(CO)(CO)CO` (Boc-PF[NMeH][Leuψ((S)CH(OH)CH2)dVal]I-{NHC(CH2OH)3}), the Hypotensive activity in series [1] came to 35 mmHg; in series [3], 30 mmHg. Moreover, the solubility in series [2] was < 1000 µg/mL; in series [5], 1000 µg/mL (≈ 1060 µM). Besides, the half-maximal inhibitory concentration (IC50) in series [4] worked out at 0.26 nM.

As for `CC[C@H](C)[C@H](NC(=O)[C@H](C[C@H](O)[C@H](CC(C)C)NC(=O)[C@H](Cc1c[nH]cn1)N(C)C(=O)[C@H](Cc1ccccc1)NC(=O)[C@@H]1CCCN1C(=O)OC(C)(C)C)C(C)C)C(=O)NCc1ccccn1` (Boc-PF[NMeH][Leuψ((S)CH(OH)CH2)dVal]I-{NHCH2(2-pyridyl)}), the results for the Hypotensive activity in series [1] and in series [3] were 24 mmHg and 25 mmHg, respectively. In addition, the solubility in series [2] and in series [5] was < 1000 µg/mL each time. For the same compound, in series [4], inhibition was half-maximal at 0.26 nM (IC50).

`CC[C@H](C)[C@H](NC(=O)[C@H](C[C@H](O)[C@H](CC(C)C)NC(=O)[C@H](Cc1c[nH]cn1)N(C)C(=O)[C@H](Cc1ccccc1)NC(=O)[C@@H]1CCCN1C(=O)NC(CO)(CO)CO)C(C)C)C(=O)NCc1ccccn1` ({NHC(CH2OH)3-CO}-PF[NMeH][Leuψ((S)CH(OH)CH2)dVal]I-{NHCH2(2-pyridyl)}): the Hypotensive activity in series [1] was 38 mmHg; in series [3], 40 mmHg. The solubility in series [2] and in series [5] was 1000 µg/mL (≈ 1020 µM) throughout. Further, in series [4], it took 0.33 nM to reach half-maximal inhibition (IC50).

On to `CC[C@H](C)[C@H](NC(=O)[C@H](C[C@H](O)[C@H](CC(C)C)NC(=O)[C@H](Cc1cnc[nH]1)N(C)C(=O)[C@H](Cc1ccccc1)NC(=O)[C@@H]1CCCN1C(=O)N[C@@H]1[C@@H](O)[C@@H](O)[C@@H](CO)O[C@@H]1O)C(C)C)C(=O)NCc1ccccn1` ({X2-CO}-PF[NMeH][Leuψ((S)CH(OH)CH2)dVal]I-{NHCH2(2-pyridyl)}), for which the solubility in series [2] and in series [5] was < 2000 µg/mL throughout. For the same compound, it took 0.49 nM to reach half-maximal inhibition in series [4] (IC50).

In the case of `CC[C@H](C)[C@H](NC(=O)[C@H](C[C@H](O)[C@H](CC(C)C)NC(=O)[C@H](Cc1c[nH]cn1)N(C)C(=O)[C@H](Cc1ccccc1)NC(=O)[C@@H]1CCCN1C(=O)N[C@@H]1[C@@H](O)[C@@H](O)[C@@H](CO)O[C@@H]1O)C(C)C)C(=O)NCc1ccccn1` ({X2-CO}-PF[NMeH][Leuψ((S)CH(OH)CH2)dVal]I-{NHCH2(2-pyridyl)}), the results for the Hypotensive activity in series [1] and in series [3] were 37 mmHg and 36 mmHg, respectively.

The term IC50 denotes the midpoint of a concentration-inhibition curve.

These data come from ChEMBL document CHEMBL1124884, “Potent renin inhibitory peptides containing hydrophilic end groups” (J Med Chem, 1990).
